Measured values as given in ChEMBL document CHEMBL1828552, “Synthesis and studies of novel 2-(4-cyano-3-trifluoromethylphenyl amino)-4-(quinoline-4-yloxy)-6-(piperazinyl/piperidinyl)-s-triazines as potential antimicrobial, antimycobacterial and anticancer agents” (2011).
In brackets after ≈: the same amount, converted by molar mass.

Assays:
Klebsiella pneumoniae [1] = assay: Antibacterial activity against 10^5 CFU/mL Klebsiella pneumoniae MTCC 109 after 24 hrs by agar streak dilution method; format: functional; conditions: MTCC 109, 24 h
In short: (§1)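 Agar streak dilution. Stock 100 µg/mL in DMSO; graded amounts were mixed into molten nutrient agar and poured at 4–5 mm depth. Plates carried serial dilutions over […]. About 10⁵ CFU/mL of each bacterium was applied, and plates were incubated at 37 ± 1 °C for 24 h. MIC was read from the dilution series.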

Candida albicans [2] = assay: Antifungal activity against 10^5 CFU/mL Candida albicans MTCC 183 after 48 hrs by disc diffusion technique; format: functional
Salmonella typhi [3] = assay: Antibacterial activity against 10^5 CFU/mL Salmonella typhi MTCC 733 after 24 hrs by agar streak dilution method; format: functional, Salmonella enterica subsp. enterica serovar Typhi; conditions: Salmonella enterica, MTCC 733, 24 h
Proteus vulgaris [4] = assay: Antibacterial activity against 10^5 CFU/mL Proteus vulgaris MTCC 1771 after 24 hrs by agar streak dilution method; format: functional; conditions: MTCC 1771, 24 h; in short: as §1
Staphylococcus aureus [5] = assay: Antibacterial activity against 10^5 CFU/mL Staphylococcus aureus MTCC 96 after 24 hrs by agar streak dilution method; format: functional; conditions: MTCC 96, 24 h; in short: as §1
Pseudomonas aeruginosa [6] = assay: Antibacterial activity against 10^5 CFU/mL Pseudomonas aeruginosa MTCC 741 after 24 hrs by agar streak dilution method; format: functional; conditions: MTCC 741, 24 h; in short: as §1
Shigella flexneri [7] = assay: Antibacterial activity against 10^5 CFU/mL Shigella flexneri MTCC 1457 after 24 hrs by agar streak dilution method; format: functional; conditions: MTCC 1457, 24 h; in short: as §1
Staphylococcus aureus [8] = assay: Antibacterial activity against 10^5 CFU/mL Staphylococcus aureus MTCC 96 after 24 hrs by disc diffusion technique; format: functional
In short: (§2)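 Disc diffusion on Mueller–Hinton agar poured 5 mm deep. The surface was swabbed with a 10⁵ CFU/mL […] suspension. Filter-paper discs 6.25 mm in diameter were soaked in compound in DMSO and placed on the agar. Plates were incubated 24 h at 37 ± 1 °C, and the inhibition zone was measured in mm. A DMSO disc served as blank.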

Bacillus cereus [9] = assay: Antibacterial activity against 10^5 CFU/mL Bacillus cereus MTCC 619 after 24 hrs by disc diffusion technique; format: functional; in short: as §2
Bacillus cereus [10] = assay: Antibacterial activity against 10^5 CFU/mL Bacillus cereus MTCC 619 after 24 hrs by agar streak dilution method; format: functional; conditions: MTCC 619, 24 h; in short: as §1
Aspergillus clavatus [11] = assay: Antifungal activity against 10^5 CFU/mL Aspergillus clavatus MTCC 1323 after 48 hrs by disc diffusion technique; format: functional
Klebsiella pneumoniae [12] = assay: Antibacterial activity against 10^5 CFU/mL Klebsiella pneumoniae MTCC 109 after 24 hrs by disc diffusion technique; format: functional; in short: as §2
Salmonella typhi [13] = assay: Antibacterial activity against 10^5 CFU/mL Salmonella typhi MTCC 733 after 24 hrs by disc diffusion technique; format: functional, Salmonella enterica subsp. enterica serovar Typhi
In short: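 Disc diffusion. Mueller-Hinton agar autoclaved 120 °C 30 min, poured 5 mm deep. Surface swabbed with 10⁵ CFU/mL suspension […]. 6.25 mm filter-paper discs soaked in compound in DMSO; DMSO-only disc as blank. Incubated 37 ± 1 °C, 24 h for bacteria or 48 h for fungi. Ciprofloxacin and ketoconazole discs as reference drugs. Inhibition zone measured in mm.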

Escherichia coli [14] = assay: Antibacterial activity against 10^5 CFU/mL Escherichia coli MTCC 739 after 24 hrs by disc diffusion technique; format: functional; in short: as §2
Aspergillus fumigatus [15] = assay: Antifungal activity against 10^5 CFU/mL Aspergillus fumigatus MTCC 343 after 48 hrs by disc diffusion technique; format: functional
Aspergillus clavatus [16] = assay: Antifungal activity against 10^5 CFU/mL Aspergillus clavatus MTCC 1323 after 48 hrs by agar streak dilution method; format: functional; conditions: MTCC 1323, 48 h
In short: (§3)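 Agar streak dilution for fungi. Stock 100 µg/mL in DMSO; graded amounts were mixed into molten Sabouraud dextrose agar and poured at 4–5 mm depth. Serial dilutions ran over […]. About 10⁵ CFU/mL inoculum was applied, with incubation at 37 ± 1 °C for 48 h. MIC was read from the dilution series.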

Aspergillus niger [17] = assay: Antifungal activity against 10^5 CFU/mL Aspergillus niger MTCC 282 after 48 hrs by disc diffusion technique; format: functional
Candida albicans [18] = assay: Antifungal activity against 10^5 CFU/mL Candida albicans MTCC 183 after 48 hrs by agar streak dilution method; format: functional; conditions: MTCC 183, 48 h; in short: as §3
Pseudomonas aeruginosa [19] = assay: Antibacterial activity against 10^5 CFU/mL Pseudomonas aeruginosa MTCC 741 after 24 hrs by disc diffusion technique; format: functional; in short: as §2
Aspergillus fumigatus [20] = assay: Antifungal activity against 10^5 CFU/mL Aspergillus fumigatus MTCC 343 after 48 hrs by agar streak dilution method; format: functional; conditions: MTCC 343, 48 h; in short: as §3
Proteus vulgaris [21] = assay: Antibacterial activity against 10^5 CFU/mL Proteus vulgaris MTCC 1771 after 24 hrs by disc diffusion technique; format: functional; in short: as §2
Aspergillus niger [22] = assay: Antifungal activity against 10^5 CFU/mL Aspergillus niger MTCC 282 after 48 hrs by agar streak dilution method; format: functional; conditions: MTCC 282, 48 h; in short: as §3
Escherichia coli [23] = assay: Antibacterial activity against 10^5 CFU/mL Escherichia coli MTCC 739 after 24 hrs by agar streak dilution method; format: functional; conditions: MTCC 739, 24 h; in short: as §1
Shigella flexneri [24] = assay: Antibacterial activity against 10^5 CFU/mL Shigella flexneri MTCC 1457 after 24 hrs by disc diffusion technique; format: functional; in short: as §2
DU-145 = assay: Cytotoxicity against […] human DU145 cells after 48 hrs by SRB assay; format: functional; conditions: DU-145, 48 h
In short: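 SRB assay in DU-145 cells grown in RPMI 1640 with 10% FBS and 2 mM L-glutamine. Cells were plated and held 24 h before addition of four 10-fold concentrations. After 48 h, cells were TCA-fixed, stained with 0.4% SRB and read at 540 nm. GI50, TGI and LC50 were derived against time-zero and control wells; each value is the mean of three experiments.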

SMILES | MIC (Klebsiella pneumoniae [1]) [µg/mL] | inhibition zone (IZ) (Candida albicans [2]) [mm] | MIC (Salmonella typhi [3]) [µg/mL] | MIC (Proteus vulgaris [4]) [µg/mL] | MIC (Staphylococcus aureus [5]) [µg/mL] | MIC (Pseudomonas aeruginosa [6]) [µg/mL] | MIC (Shigella flexneri [7]) [µg/mL] | inhibition zone (IZ) (Staphylococcus aureus [8]) [mm] | inhibition zone (IZ) (Bacillus cereus [9]) [mm] | MIC (Bacillus cereus [10]) [µg/mL] | inhibition zone (IZ) (Aspergillus clavatus [11]) [mm] | inhibition zone (IZ) (Klebsiella pneumoniae [12]) [mm] | inhibition zone (IZ) (Salmonella typhi [13]) [mm] | inhibition zone (IZ) (Escherichia coli [14]) [mm] | inhibition zone (IZ) (Aspergillus fumigatus [15]) [mm] | MIC (Aspergillus clavatus [16]) [µg/mL] | inhibition zone (IZ) (Aspergillus niger [17]) [mm] | MIC (Candida albicans [18]) [µg/mL] | inhibition zone (IZ) (Pseudomonas aeruginosa [19]) [mm] | MIC (Aspergillus fumigatus [20]) [µg/mL] | also measured
COc1ccc(N2CCN(c3nc(Nc4ccc(C#N)c(C(F)(F)F)c4)nc(Oc4ccnc5ccccc45)n3)CC2)cc1 | 25 (≈ 41.8 µM) | 24 | 25 (≈ 41.8 µM) | 12.5 (≈ 20.9 µM) | 25 (≈ 41.8 µM) | 6.25 (≈ 10.4 µM) | 12.5 (≈ 20.9 µM) | 24 | 28 | 6.25 (≈ 10.4 µM) | 28 | 23 | 24 | 25 | 27 | 12.5 (≈ 20.9 µM) | 25 | 50 (≈ 83.5 µM) | 26 | 25 (≈ 41.8 µM) | inhibition zone (IZ) (Proteus vulgaris [21]): 24 mm; MIC (Aspergillus niger [22]): 25 µg/mL (≈ 41.8 µM); MIC (Escherichia coli [23]): 12.5 µg/mL (≈ 20.9 µM); inhibition zone (IZ) (Shigella flexneri [24]): 23 mm; GI50 (DU-145): > 100 µM; LC50 (concentration giving 50% net cell kill relative to time zero) (DU-145): > 100 µM; TGI (DU-145): > 100 µM
N#Cc1ccc(Nc2nc(Oc3ccnc4ccccc34)nc(N3CCCCC3)n2)cc1C(F)(F)F | 100 (≈ 203 µM) | 12 | 100 (≈ 203 µM) | 100 (≈ 203 µM) | 100 (≈ 203 µM) | 100 (≈ 203 µM) | 100 (≈ 203 µM) | 11 | 14 | 100 (≈ 203 µM) | 14 | 15 | 12 | <10 | <10 | 100 (≈ 203 µM) | 12 | 100 (≈ 203 µM) | <10 | 100 (≈ 203 µM) | inhibition zone (IZ) (Proteus vulgaris [21]): 14 mm; MIC (Aspergillus niger [22]): 100 µg/mL (≈ 203 µM); MIC (Escherichia coli [23]): 100 µg/mL (≈ 203 µM); inhibition zone (IZ) (Shigella flexneri [24]): <10 mm; GI50 (DU-145): 94.9 µM; LC50 (concentration giving 50% net cell kill relative to time zero) (DU-145): > 100 µM; TGI (DU-145): > 100 µM
N#Cc1ccc(Nc2nc(Oc3ccnc4ccccc34)nc(N3CCOCC3)n2)cc1C(F)(F)F | 100 (≈ 203 µM) | 13 | 100 (≈ 203 µM) | 100 (≈ 203 µM) | 100 (≈ 203 µM) | 100 (≈ 203 µM) | 100 (≈ 203 µM) | 14 | <10 | 100 (≈ 203 µM) | 13 | 14 | 13 | <10 | <10 | 100 (≈ 203 µM) | 13 | 100 (≈ 203 µM) | <10 | 100 (≈ 203 µM) | inhibition zone (IZ) (Proteus vulgaris [21]): 16 mm; MIC (Aspergillus niger [22]): 100 µg/mL (≈ 203 µM); MIC (Escherichia coli [23]): 100 µg/mL (≈ 203 µM); inhibition zone (IZ) (Shigella flexneri [24]): <10 mm; GI50 (DU-145): 68.3 µM; LC50 (concentration giving 50% net cell kill relative to time zero) (DU-145): > 100 µM; TGI (DU-145): > 100 µM
N#Cc1ccc(Nc2nc(Oc3ccnc4ccccc34)nc(N3CCN(c4cccc(Cl)c4Cl)CC3)n2)cc1C(F)(F)F | 12.5 (≈ 19.6 µM) | 23 | 12.5 (≈ 19.6 µM) | 12.5 (≈ 19.6 µM) | 6.25 (≈ 9.8 µM) | 25 (≈ 39.2 µM) | 12.5 (≈ 19.6 µM) | 28 | 28 | 6.25 (≈ 9.8 µM) | 21 | 24 | 25 | 23 | 25 | 50 (≈ 78.4 µM) | 24 | 50 (≈ 78.4 µM) | 23 | 25 (≈ 39.2 µM) | inhibition zone (IZ) (Proteus vulgaris [21]): 25 mm; MIC (Aspergillus niger [22]): 25 µg/mL (≈ 39.2 µM); MIC (Escherichia coli [23]): 50 µg/mL (≈ 78.4 µM); inhibition zone (IZ) (Shigella flexneri [24]): 24 mm; GI50 (DU-145): > 100 µM; LC50 (concentration giving 50% net cell kill relative to time zero) (DU-145): > 100 µM; TGI (DU-145): > 100 µM
